In paper PMC7557949 (ACS Omega, 2020):
In brackets after ≈: the same amount, converted by molar mass.

Experiments:
C. albicans (ATCC:10231) = test: Agar well diffusion, inhibition zone; type: cell-based, Candida albicans; conditions: 15 mg/mL, 100 μL per well; mm ± SD
In short: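 Fungal plates were poured and agar dried 15 min. 6 mm wells were cut with a sterile borer and filled with 100 μL test compound solution at 15 mg/mL. Inhibition zone diameter (mm) was read after 48 h incubation. Triplicate, reported as mm ± SD.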

S. aureus (ATCC:6538) [1] = test: Agar well diffusion, inhibition zone; type: cell-based, Staphylococcus aureus; conditions: for diameter of the IZ, S. aureus (ATCC:6538): 15 mg/mL, 100 μL per well, mm ± SD; for zone of inhibition at 15000 µg/mL: Staphylococcus aureus, 24 h, read-out: diameter of the IZ, S. aureus (ATCC:6538)
In short: (§1)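 Agar well diffusion. Saline inoculum adjusted to McFarland 0.5 ([…]), i.e. OD 0.13 at 625 nm, and swabbed over dried agar. After 15 min drying, 6 mm wells received 100 μL of test compound at 15 mg/mL. Plates incubated at 37 °C; bacterial zones read in mm after 24 h incubation […]. Triplicate, reported as mm ± SD. Gentamicin and ampicillin served as reference drugs.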

[2] = tested on: hepatitis A virus HM 175 (HAV HM 175); test: Plaque assay, antiviral activity against HAV HM 175; type: cell-based; conditions: nontoxic dose of compound; average of three independent measurements
In short: (§2)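 Plaque reduction. Nontoxic dilutions of test compound were mixed 1:1 with virus at 1 × 105, 1 × 106 or 1 × 107, for 0.5 h at 37 °C. 10-fold dilutions went onto BGM (CBV4), FRHK4 (HAV HM 175) or Hep-2 (adenovirus 7), with 1 h adsorption at 37 °C. Overlay was 2× DMEM plus 1% agarose. Cells were formalin-fixed and crystal violet-stained, and plaques counted. Triplicate. IC50 is the half-maximal plaque-reduction concentration.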

K. pneumonia (ATCC:4415) [3] = test: Agar well diffusion, inhibition zone; type: cell-based, Klebsiella pneumonia; conditions: 15 mg/mL, 100 μL per well; mm ± SD
In short: as §1

[4] = tested on: herpes simplex virus type 1 (HSV-1); test: Plaque assay, antiviral activity against HSV-1; type: cell-based; conditions: for mean % of reduction, herpes simplex virus: nontoxic dose of compound, average of three independent measurements
[5] = tested on: P. aeruginosa (ATCC:27853); test: Agar well diffusion, inhibition zone; type: cell-based, Pseudomonas aeruginosa; conditions: 15 mg/mL, 100 μL per well; mm ± SD
In short: as §1

[6] = tested on: adenovirus type 7 (HAdV7); test: Plaque assay, antiviral activity against adenovirus type 7; type: cell-based; conditions: nontoxic dose of compound; average of three independent measurements
In short: as §2

S. mutans (ATCC:25175) [7] = test: Agar well diffusion, inhibition zone; type: cell-based; conditions: for zone of inhibition at 15000 µg/mL: Streptococcus mutans, 24 h, read-out: diameter of the IZ, S. mutans (ATCC:25175)
In short: as §1

[8] = tested on: ED-43/SG-Feo (VYG) replicon of hepatitis C virus genotype 4a (HCVcc); test: Antiviral bioassay against ED-43/SG-Feo; type: cell-based; conditions: nontoxic dose of compound; average of three independent measurements
In short: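 Huh 7.5 cells carrying the ED-43/SG-Feo (VYG) HCV genotype 4a subgenomic replicon were treated with the nontoxic dose of test compound. Replicon RNA copies were quantified by TaqMan qRT-PCR, and the result was expressed as percent reduction.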

E. coli (ATCC:3008) = test: Agar well diffusion, inhibition zone; type: cell-based, Escherichia coli; conditions: 15 mg/mL, 100 μL per well; mm ± SD
In short: as §1

coxsackievirus B4 (CBV4) = test: Plaque assay, antiviral activity against CBV4; type: cell-based; conditions: nontoxic dose of compound; average of three independent measurements
In short: as §2

[9] = target: T1, dihydrofolate reductase (DHFR) (Homo sapiens, UniProt P00374); test: DHFR inhibitor screening assay; type: biochemical; conditions: for IC50: IC50 on the DHFR, average of three measurements; for inhibition at 0.01 µg/mL: read-out: percent inhibition of DHFR at 0.01 (μg/mL); for inhibition at 0.1 µg/mL: read-out: percent inhibition of DHFR at 0.1 (μg/mL); for inhibition at 1 µg/mL: read-out: percent inhibition of DHFR at 1 (μg/mL); for inhibition at 10 µg/mL: read-out: percent inhibition of DHFR at 10 (μg/mL)
T1 sequence (P00374 1-187): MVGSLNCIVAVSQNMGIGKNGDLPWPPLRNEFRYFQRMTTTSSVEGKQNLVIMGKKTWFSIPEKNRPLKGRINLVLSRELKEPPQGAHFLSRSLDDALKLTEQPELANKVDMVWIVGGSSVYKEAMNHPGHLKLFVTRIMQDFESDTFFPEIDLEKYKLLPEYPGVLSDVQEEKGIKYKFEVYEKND

S. aureus (ATCC:6538) [10] = test: MIC, twofold serial dilution in agar; type: cell-based; conditions: Staphylococcus aureus, read-out: MIC, S. aureus (ATCC:6538)
S. mutans (ATCC:25175) [11] = test: MIC, twofold serial dilution in agar; type: cell-based; conditions: Streptococcus mutans, read-out: MIC, S. mutans (ATCC:25175)
[12] = Cytotoxicity test on Vero cell line; type: cell-based; conditions: African green monkey, uninfected Vero cells
In short: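 Test compound was dissolved at 50 mg/mL in DMSO and decontaminated with 100× antimycotic–antibiotic mix. Cells were seeded at 2 × 10^5 cells/mL and grown 24 h at 37 °C, 5% CO2, to monolayers. Bi-fold dilutions in DMEM were applied for 72 h. Read by daily microscopy for morphology and by trypan blue (0.4%) viable counts. CC50 taken as the concentration giving 50% of untreated-cell OD492.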

Hsp90α = Hsp90α (Homo sapiens, UniProt P07900); test: Hsp90α; type: biochemical
In short: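 AlphaScreen kit assay for Hsp90α C-terminal binding to PPID. Hsp90α was diluted to 1.5 ng/μL in assay buffer and premixed with test compound. The reaction was started with PPID diluted to 10 ng/μL and run 30 min at room temperature. Glutathione acceptor beads were added for 30 min, then streptavidin donor beads for 1 h, and Alpha counts read. Triplicate; percent inhibition calculated against control.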

K. pneumonia (ATCC:4415) [13] = test: MIC, twofold serial dilution in agar; type: cell-based; conditions: Klebsiella pneumoniae, read-out: MIC, K. pneumonia (ATCC:4415)

Hsp90α, sequence (P07900 535-732 limits assumed): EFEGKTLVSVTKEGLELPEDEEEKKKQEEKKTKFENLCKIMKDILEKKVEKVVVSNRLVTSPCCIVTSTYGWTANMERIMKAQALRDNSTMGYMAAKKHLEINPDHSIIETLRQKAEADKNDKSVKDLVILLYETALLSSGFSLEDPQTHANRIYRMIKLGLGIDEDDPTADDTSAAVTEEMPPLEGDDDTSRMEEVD

Structure (SMILES) | diameter of the IZ, C. albicans (ATCC:10231) (C. albicans (ATCC:10231)) | mean % of reduction, HAV HM 175 [2] [%] | mean % of reduction, herpes simplex virus [4] [%] | mean % of reduction, adenovirus type 7 [6] [%] | mean % of reduction, HCVcc genotype 4 [8] [%] | mean % of reduction, CBV4 (coxsackievirus B4 (CBV4)) [%] | zone of inhibition at 15000 µg/mL (S. aureus (ATCC:6538) [1]) [mm] | zone of inhibition at 15000 µg/mL (S. mutans (ATCC:25175) [7]) [mm] | further results
Cc1ccc(S(=O)(=O)Nn2c(N)c(C#N)cc(C#N)c2=O)cc1 [15b, N-(6-Amino-3,5-dicyano-2-oxopyridin-1(2H)-yl)-4-methylbenzenesulfonamide] | no activity | 20.0 ± 0.10 | 30.0 ± 0.30 | 13.3 ± 0.50 | 33.3 ± 0.10 | 40.0 ± 0.20 |  |  | diameter of the IZ, S. aureus (ATCC:6538) (S. aureus (ATCC:6538) [1]): no activity; diameter of the IZ, K. pneumonia (ATCC:4415) (K. pneumonia (ATCC:4415) [3]): no activity; diameter of the IZ, P. aeruginosa (ATCC:27853) [5]: no activity; diameter of the IZ, S. mutans (ATCC:25175) (S. mutans (ATCC:25175) [7]; 15 mg/mL, 100 μL per well, mm ± SD): no activity; diameter of the IZ, E. coli (ATCC:3008) (E. coli (ATCC:3008)): no activity
Nc1n[nH]c2c(-c3nc4ccccc4s3)c(N)n(NS(=O)(=O)c3ccccc3)c(=O)c12 [9a, N-(3,6-Diamino-7-(benzo[d]thiazol-2-yl)-4-oxo-1H-pyrazolo[4,3-c]pyridin-5(4H)-yl)benzenesulfonamide] |  | 10.0 ± 0.10 | 20.0 ± 0.15 | 10.0 ± 0.10 | 13.3 ± 0.10 | 13.3 ± 0.10 | 34 ± 1 | 13.9 ± 0.5 | diameter of the IZ, S. aureus (ATCC:6538) (S. aureus (ATCC:6538) [1]): 34.0 ± 1.0 mm; IC50 [9]: 1.54 µM; inhibition at 0.01 µg/mL [9]: 22.6%; inhibition at 0.1 µg/mL [9]: 33.8%; inhibition at 1 µg/mL [9]: 53.6%; inhibition at 10 µg/mL [9]: 68.4%; MIC (S. aureus (ATCC:6538) [10]): 125 mg/L (≈ 276 µM); MIC (S. mutans (ATCC:25175) [11]): 1000 mg/L (≈ 2210 µM)
Nc1nc2c(ncn2COCCO)c(=O)[nH]1 [acyclovir, reference compound] |  |  |  |  |  |  |  |  | CC50 at 72 h [12]: 2.8 mg/L (≈ 12.4 µM); IC50 ([4]; Human alphaherpesvirus 1, Vero): 0.7 mg/L (≈ 3.11 µM); inhibition at 0.1 µg/mL (Hsp90α; read-out: percentage inhibition of Hsp90α at 0.1 (μg/mL)): 11.2%; inhibition at 10 µg/mL (Hsp90α; read-out: percentage inhibition of Hsp90α at 10 (μg/mL)): 52.3%; inhibition at 100 µg/mL (Hsp90α; read-out: percentage inhibition of Hsp90α at 100 (μg/mL)): 84.1%
CCSC(SCC)=C(C#N)c1nc2ccccc2s1 [3b, 2-(Benzo[d]thiazol-2-yl)-3,3-bis(ethylthio)acrylonitrile] |  | 40.0 ± 0.30 | 26.7 ± 0.20 | 30.0 ± 0.30 | 20.0 ± 0.25 | 20.0 ± 0.20 |  |  | 
CCSc1c(-c2nc3ccccc3s2)c(N)n(NS(=O)(=O)c2ccccc2)c(=O)c1C#N [8c, N-(6-Amino-5-(benzo[d]thiazol-2-yl)-3-cyano-4-(ethylthio)-2-oxopyridin-1(2H)-yl)benzenesulfonamide] |  | 10.0 ± 0.15 | 10.0 ± 0.15 | 10.0 ± 0.15 | 16.7 ± 0.15 | 13.3 ± 0.10 | 24.5 ± 0.7 | 21.3 ± 1.1 | 
N#Cc1cc(C#N)c(=O)n(NS(=O)(=O)c2ccccc2)c1N [15a, N-(6-Amino-3,5-dicyano-2-oxopyridin-1(2H)-yl)benzenesulfonamide] | 19.6 ± 2.0 mm |  |  |  |  |  |  |  | 
CCSc1c(-c2nc3ccccc3s2)c(N)n(NS(=O)(=O)c2ccc(C)cc2)c(=O)c1C#N [8d, N-(6-Amino-5-(benzo[d]thiazol-2-yl)-3-cyano-4-(ethylthio)-2-oxopyridin-1(2H)-yl)-4-methylbenzenesulfonamide] |  |  |  |  |  |  | 29.9 ± 0.6 | 12.5 ± 1 | 
CC1(C)S[C@@H]2[C@H](NC(=O)[C@H](N)c3ccccc3)C(=O)N2[C@H]1C(=O)O [ampicillin, reference compound] |  |  |  |  |  |  | 32 ± 0.5 | 22 ± 0.5 | MIC (S. aureus (ATCC:6538) [10]): 62.5 mg/L (≈ 179 µM); MIC (S. mutans (ATCC:25175) [11]): 62.5 mg/L (≈ 179 µM)
CSc1c(-c2nc3ccccc3s2)c(N)n(NS(=O)(=O)c2ccc(C)cc2)c(=O)c1C#N [8b, N-(6-Amino-5-(benzo[d]thiazol-2-yl)-3-cyano-4-(methylthio)-2-oxopyridin-1(2H)-yl)-4-methylbenzenesulfonamide] |  | 36.7 ± 0.30 | 33.3 ± 0.25 | 20.0 ± 0.20 | 26.7 ± 0.25 | 30.0 ± 0.15 | 19.3 ± 1 | 10.7 ± 0.5 | IC50 [9]: 2.83 µM; inhibition at 0.01 µg/mL [9]: 19.9%; inhibition at 0.1 µg/mL [9]: 40.8%; inhibition at 1 µg/mL [9]: 50.4%; inhibition at 10 µg/mL [9]: 57.7%; MIC (S. aureus (ATCC:6538) [10]): 1000 mg/L (≈ 2070 µM); MIC (K. pneumonia (ATCC:4415) [13]): 125 mg/L (≈ 258 µM); MIC (S. mutans (ATCC:25175) [11]): 250 mg/L (≈ 517 µM)
Cc1ccc(S(=O)(=O)Nn2c(N)c(-c3nc4ccccc4s3)c3[nH]nc(N)c3c2=O)cc1 [9b, N-(3,6-Diamino-7-(benzo[d]thiazol-2-yl)-4-oxo-1H-pyrazolo[4,3-c]pyridin-5(4H)-yl)-4-methylbenzenesulfonamide] | 24.3 ± 0.5 mm |  |  |  |  |  |  |  | diameter of the IZ, E. coli (ATCC:3008) (E. coli (ATCC:3008)): 15.0 ± 0.5 mm
CSc1c(-c2nc3ccccc3s2)c(N)n(NS(=O)(=O)c2ccccc2)c(=O)c1C#N [8a, N-(6-Amino-5-(benzo[d]thiazol-2-yl)-3-cyano-4-(methylthio)-2-oxopyridin-1(2H)-yl)benzenesulfonamide] |  |  | 30.0 ± 0.25 |  | 20.0 ± 0.10 |  | 25.8 ± 0.5 | 19.8 ± 1 | 
CSc1c(-c2nc3ccccc3[nH]2)c(N)n(NS(=O)(=O)c2ccccc2)c(=O)c1C#N [13a, N-(6-Amino-5-(1H-benzo[d]imidazol-2-yl)-3-cyano-4-(methylthio)-2-oxopyridin-1(2H)-yl)benzenesulfonamide] | 22.0 ± 0.5 mm | 13.3 ± 0.10 | 20.0 ± 0.30 | 10.0 ± 0.10 | 20.0 ± 0.15 | 20.0 ± 0.10 | 30 ± 1 |  | 
CSc1c(-c2nc3ccccc3[nH]2)c(N)n(NS(=O)(=O)c2ccc(C)cc2)c(=O)c1C#N [13b, N-(6-Amino-5-(1H-benzo[d]imidazol-2-yl)-3-cyano-4-(methylthio)-2-oxopyridin-1(2H)-yl)-4-methylbenzenesulfonamide] | 21.0 ± 0.1 mm |  |  |  |  |  | 28.9 ± 0.7 |  | 
